Test results from ChEMBL document CHEMBL4400579, “Antibacterial Strategy against H. pylori: Inhibition of the Radical SAM Enzyme MqnE in Menaquinone Biosynthesis” (ACS Med Chem Lett, 2019).
Active and inactive are the calls of the source. No cut-off for these calls is given here.

Legend:
[1] = target: T1, Aminodeoxyfutalosine synthase (Thermus thermophilus (strain HB8 / ATCC 27634 / DSM 579), UniProt Q5SK48); experiment: Inhibition of N-terminal His6-tagged Thermus thermophilus HB8 MqnE expressed in Escherichia coli BL21 (DE3) co-expressing [4Fe-4S]2+ cluster using 3-(1-carboxyvinyloxy)benzoic acid as substrate preincubated for 15 mins in presence of SAM and substrate followed by Ti(3+)citrate addition and measured by discontinuous HPLC analysis
T1 sequence (Q5SK48 whole entry): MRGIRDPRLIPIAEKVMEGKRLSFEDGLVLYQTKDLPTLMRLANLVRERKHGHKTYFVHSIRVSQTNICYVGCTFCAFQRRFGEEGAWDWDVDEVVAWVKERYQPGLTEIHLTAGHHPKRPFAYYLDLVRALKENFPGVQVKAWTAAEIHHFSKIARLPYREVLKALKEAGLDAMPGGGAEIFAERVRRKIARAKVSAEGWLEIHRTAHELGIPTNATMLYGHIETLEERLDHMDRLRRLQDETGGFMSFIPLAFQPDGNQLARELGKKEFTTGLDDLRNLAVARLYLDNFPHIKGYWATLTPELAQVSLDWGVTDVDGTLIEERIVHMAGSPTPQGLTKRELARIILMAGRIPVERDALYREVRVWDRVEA
Method in brief: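 [4Fe-4S]2+-reconstituted T. thermophilus MqnE preincubated with a range of inhibitor concentrations plus excess SAM and substrate 1. Reaction started by reducing the enzyme with Ti(III) citrate. Aminofutalosine formation followed by discontinuous HPLC. Normalized relative initial rates plotted against inhibitor concentration to give IC50. Where IC50 fell within 5-fold of enzyme concentration, Ki fitted with the Morrison tight-binding equation.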

Helicobacter pylori = experiment: Antibacterial activity against Helicobacter pylori 26695 ATCC 700392 measured after 72 hrs; format: functional, organism-based; conditions: 26695 ATCC 700392, 72 h
Method in brief: (§1)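 Bacterial growth inhibition measured by 96-well plate liquid culture. IC50 values taken as reported for each organism.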

[2] = Antibacterial activity against Campylobacter jejuni ATCC 33560 AS-83-79 measured after 16.4 hrs; format: functional, Campylobacter jejuni subsp. jejuni; method in brief: as §1
[3] = target: T2, Aminodeoxyfutalosine synthase (Thermus thermophilus (strain HB8 / ATCC 27634 / DSM 579)) (UniProt Q5SK48); experiment: Reversible inhibition of N-terminal His6-tagged Thermus thermophilus HB8 MqnE expressed in Escherichia coli BL21 (DE3) co-expressing [4Fe-4S]2+ cluster assessed as restoration of enzyme activity at 2 mM using 3-(1-carboxyvinyloxy)benzoic acid as substrate preincubated for 1 hr in presence of SAM, substrate and Ti(3+)citrate followed by compound washout and subsequent addition of SAM, substrate and Ti(3+)citrate measured after 1 hr by HPLC analysis
T2 sequence (whole entry): T1 sequence (Q5SK48 whole entry)
Method in brief: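 Reversibility test: MqnE preincubated with inhibitor for 1 h, inhibitor then removed by gel filtration, and enzyme activity compared for restoration.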

| SMILES | IC50 [1] | IC50 (Helicobacter pylori) | IC50 [2] | Ki [1] | inhibition [3] |
| --- | --- | --- | --- | --- | --- |
| Nc1ncnc2c1ncn2[C@@H]1O[C@H](CCC(Cc2cccc(C(=O)O)c2)C(=O)O)[C@@H](O)[C@H]1O (some centres not stated) | 839 µM | 16.1 µM | 83.3 µM | – | – |
| CCCCSC[C@H]1CN(Cc2c[nH]c3c(N)ncnc23)C[C@@H]1O | – | 0.012 µM | 1.4 µM | – | – |
| CN[C@@H]1[C@@H](O)[C@@H](O[C@@H]2[C@@H](O)[C@H](O[C@H]3O[C@H]([C@@H](C)N)CC[C@H]3N)[C@@H](N)C[C@H]2N)OC[C@]1(C)O [GENTAMICIN C2] | – | 0.26 µM | 1.9 µM | – | – |
| C=C(Cc1cccc(C(=O)O)c1)C(=O)O | 38.7 µM | 1.8 µM | 13.6 µM | 3.1 µM | Active |
